Source: ChEMBL document CHEMBL4715736, “Identification of anticancer agents based on the thieno[2,3-b]pyridine and 1H-pyrazole molecular scaffolds” (2016)

Tests used:
Type in all cases: functional
Conditions in all cases: read-out: Activity
CCRF-CEM = experiment: Growth inhibition of human CCRF-CEM cells assessed as cell growth at 10 uM incubated for 48 hrs by sulforhodamine B assay relative to control
In short: (§1)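 NCI Developmental Therapeutics Program NCI60 panel. Compounds that were active in the 10 µM one-dose screen went on to dose–response testing. Growth at each concentration is expressed relative to untreated control (100%). GI50 (concentration giving 50% of maximal inhibition of proliferation) and TGI (concentration giving total growth inhibition) were derived from the curves.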

HL-60(TB) = experiment: Growth inhibition of human HL-60(TB) cells assessed as cell growth at 10 uM incubated for 48 hrs by sulforhodamine B assay relative to control
In short: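 Screened by the NCI Developmental Therapeutics Program on its panel of 60 human tumour cell lines. Compounds were first tested at a single 10 µM dose, and compounds active there went to dose-response curves. Growth is expressed relative to untreated control (100%). GI50 (50% of maximal proliferation inhibition) and TGI (total growth inhibition) were derived from the dose-response data.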

MOLT-4 = experiment: Growth inhibition of human MOLT-4 cells assessed as cell growth at 10 uM incubated for 48 hrs by sulforhodamine B assay relative to control
In short: (§2)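 Submitted to the NCI Developmental Therapeutics Program for the NCI60 human tumour cell line panel. First screen at a single 10 µM concentration. Read-out is growth relative to untreated control cells set at 100%.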

HOP-62 = experiment: Growth inhibition of human HOP-62 cells assessed as cell growth at 10 uM incubated for 48 hrs by sulforhodamine B assay relative to control; in short: as §2
HOP-92 = experiment: Growth inhibition of human HOP-92 cells assessed as cell growth at 10 uM incubated for 48 hrs by sulforhodamine B assay relative to control; in short: as §2
NCI-H460 = experiment: Growth inhibition of human NCI-H460 cells assessed as cell growth at 10 uM incubated for 48 hrs by sulforhodamine B assay relative to control; in short: as §2
NCI-H522 = experiment: Growth inhibition of human NCI-H522 cells assessed as cell growth at 10 uM incubated for 48 hrs by sulforhodamine B assay relative to control; in short: as §2
HCT-15 = experiment: Growth inhibition of human HCT-15 cells assessed as cell growth at 10 uM incubated for 48 hrs by sulforhodamine B assay relative to control; in short: as §2
HT-29 = experiment: Growth inhibition of human HT-29 cells assessed as cell growth at 10 uM incubated for 48 hrs by sulforhodamine B assay relative to control; in short: as §2
SF-539 = experiment: Growth inhibition of human SF-539 cells assessed as cell growth at 10 uM incubated for 48 hrs by sulforhodamine B assay relative to control
In short: (§3)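 Run by the NCI Developmental Therapeutics Program as part of its 60-line human tumour panel. Each compound tested at a single 10 µM dose. Growth expressed as % relative to untreated control cells (100%).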

SNB-75 = experiment: Growth inhibition of human SNB-75 cells assessed as cell growth at 10 uM incubated for 48 hrs by sulforhodamine B assay relative to control; in short: as §3
SK-MEL-2 = experiment: Growth inhibition of human SK-MEL-2 cells assessed as cell growth at 10 uM incubated for 48 hrs by sulforhodamine B assay relative to control; in short: as §3
UACC-257 = experiment: Growth inhibition of human UACC-257 cells assessed as cell growth at 10 uM incubated for 48 hrs by sulforhodamine B assay relative to control; in short: as §3
NCI/ADR-RES = experiment: Growth inhibition of human NCI/ADR-RES cells assessed as cell growth at 10 uM incubated for 48 hrs by sulforhodamine B assay relative to control; in short: as §2
SK-OV-3 = experiment: Growth inhibition of human SK-OV-3 cells assessed as cell growth at 10 uM incubated for 48 hrs by sulforhodamine B assay relative to control; in short: as §3
786-0 = experiment: Growth inhibition of human 786-0 cells assessed as cell growth at 10 uM incubated for 48 hrs by sulforhodamine B assay relative to control; in short: as §1
TK-10 = experiment: Growth inhibition of human TK-10 cells assessed as cell growth at 10 uM incubated for 48 hrs by sulforhodamine B assay relative to control; in short: as §3
DU-145 = experiment: Growth inhibition of human DU-145 cells assessed as cell growth at 10 uM incubated for 48 hrs by sulforhodamine B assay relative to control; in short: as §1
MCF7 = experiment: Growth inhibition of human MCF7 cells assessed as cell growth at 10 uM incubated for 48 hrs by sulforhodamine B assay relative to control; in short: as §2
MDA-MB-231 = experiment: Growth inhibition of human MDA-MB-231 cells assessed as cell growth at 10 uM incubated for 48 hrs by sulforhodamine B assay relative to control; in short: as §2
Hs-578T = experiment: Growth inhibition of human Hs-578T cells assessed as cell growth at 10 uM incubated for 48 hrs by sulforhodamine B assay relative to control; in short: as §2
BT-549 = experiment: Growth inhibition of human BT-549 cells assessed as cell growth at 10 uM incubated for 48 hrs by sulforhodamine B assay relative to control
In short: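 NCI Developmental Therapeutics Program NCI60 human tumour cell line panel, one-dose primary screen with every compound at 10 µM. Growth is expressed as % of untreated control cells (100%).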

T47D = experiment: Growth inhibition of human T47D cells assessed as cell growth at 10 uM incubated for 48 hrs by sulforhodamine B assay relative to control; in short: as §3
CAKI-1 = experiment: Growth inhibition of human CAKI-1 cells assessed as cell growth at 10 uM incubated for 48 hrs by sulforhodamine B assay relative to control; in short: as §1

CC(=O)c1ccc2c(N)c(C(=O)Nc3ccccc3)sc2n1
growth at 10 µM (CCRF-CEM): 101%
growth at 10 µM (HL-60(TB)): 108%
growth at 10 µM (MOLT-4): 107%
growth at 10 µM (HOP-62): 102%
growth at 10 µM (HOP-92): 74%
growth at 10 µM (NCI-H460): 101%
growth at 10 µM (NCI-H522): 103%
growth at 10 µM (HCT-15): 96.7%
growth at 10 µM (HT-29): 97.2%
growth at 10 µM (SF-539): 97%
growth at 10 µM (SNB-75): 99.5%
growth at 10 µM (SK-MEL-2): 107%
growth at 10 µM (UACC-257): 102%
growth at 10 µM (NCI/ADR-RES): 103%
growth at 10 µM (SK-OV-3): 106%
growth at 10 µM (786-0): 97.9%
growth at 10 µM (TK-10): 108%
growth at 10 µM (DU-145): 107%
growth at 10 µM (MCF7): 96.8%
growth at 10 µM (MDA-MB-231): 112%
growth at 10 µM (Hs-578T): 106%
growth at 10 µM (BT-549): 108%
growth at 10 µM (T47D): 93.7%

CC(=O)c1cccc(NC(=O)c2sc3nc4c(cc3c2N)C(=O)CCC4)c1
growth at 10 µM (CCRF-CEM): 99.7%
growth at 10 µM (HL-60(TB)): 102%
growth at 10 µM (MOLT-4): 107%
growth at 10 µM (HOP-62): 97.9%
growth at 10 µM (HOP-92): 92.8%
growth at 10 µM (NCI-H460): 108%
growth at 10 µM (NCI-H522): 87.1%
growth at 10 µM (HCT-15): 93.7%
growth at 10 µM (HT-29): 96.9%
growth at 10 µM (SF-539): 101%
growth at 10 µM (SNB-75): 94.2%
growth at 10 µM (SK-MEL-2): 103%
growth at 10 µM (UACC-257): 99.3%
growth at 10 µM (NCI/ADR-RES): 107%
growth at 10 µM (SK-OV-3): 102%
growth at 10 µM (786-0): 97%
growth at 10 µM (TK-10): 89.3%
growth at 10 µM (DU-145): 108%
growth at 10 µM (MCF7): 84.4%
growth at 10 µM (MDA-MB-231): 100%
growth at 10 µM (Hs-578T): 106%
growth at 10 µM (BT-549): 93.7%
growth at 10 µM (T47D): 93.8%

Nc1c(C(=O)N(c2ccccc2)c2ccccc2)sc2nc3c(cc12)C(=O)CCC3
growth at 10 µM (CCRF-CEM): 96.1%
growth at 10 µM (HL-60(TB)): 105%
growth at 10 µM (MOLT-4): 102%
growth at 10 µM (HOP-62): 99.3%
growth at 10 µM (HOP-92): 103%
growth at 10 µM (NCI-H460): 99.9%
growth at 10 µM (NCI-H522): 103%
growth at 10 µM (HCT-15): 89.5%
growth at 10 µM (HT-29): 84.5%
growth at 10 µM (SF-539): 81.7%
growth at 10 µM (SNB-75): 108%
growth at 10 µM (SK-MEL-2): 117%
growth at 10 µM (UACC-257): 106%
growth at 10 µM (NCI/ADR-RES): 101%
growth at 10 µM (SK-OV-3): 108%
growth at 10 µM (786-0): 104%
growth at 10 µM (TK-10): 113%
growth at 10 µM (DU-145): 68.6%
growth at 10 µM (MCF7): 99.6%
growth at 10 µM (MDA-MB-231): 85.9%
growth at 10 µM (Hs-578T): 92.3%
growth at 10 µM (BT-549): 55.4%
growth at 10 µM (T47D): 99.5%

CC(C)N1CCc2nc3sc(C(=O)Nc4ccccc4)c(N)c3cc2C1
growth at 10 µM (CCRF-CEM): 100%
growth at 10 µM (HL-60(TB)): 98.4%
growth at 10 µM (MOLT-4): 106%
growth at 10 µM (HOP-62): 94.1%
growth at 10 µM (HOP-92): 55.6%
growth at 10 µM (NCI-H460): 99.6%
growth at 10 µM (NCI-H522): 104%
growth at 10 µM (HCT-15): 101%
growth at 10 µM (HT-29): 103%
growth at 10 µM (SF-539): 93%
growth at 10 µM (SNB-75): 69.1%
growth at 10 µM (SK-MEL-2): 114%
growth at 10 µM (UACC-257): 95.1%
growth at 10 µM (NCI/ADR-RES): 100%
growth at 10 µM (SK-OV-3): 113%
growth at 10 µM (786-0): 108%
growth at 10 µM (TK-10): 127%
growth at 10 µM (DU-145): 110%
growth at 10 µM (MCF7): 94.7%
growth at 10 µM (MDA-MB-231): 95.2%
growth at 10 µM (Hs-578T): 100%
growth at 10 µM (BT-549): 106%
growth at 10 µM (T47D): 91.7%

CC1(C)CCc2cc(-c3ccn(S(=O)(=O)c4ccc(Cl)cc4Cl)n3)ccc2O1
growth at 10 µM (CCRF-CEM): 62.4%
growth at 10 µM (HL-60(TB)): 102%
growth at 10 µM (MOLT-4): 84.8%
growth at 10 µM (HOP-62): 105%
growth at 10 µM (HOP-92): 57.1%
growth at 10 µM (NCI-H460): 95.6%
growth at 10 µM (NCI-H522): 60.4%
growth at 10 µM (HCT-15): 91%
growth at 10 µM (SF-539): 103%
growth at 10 µM (SNB-75): 97.4%
growth at 10 µM (SK-MEL-2): 79.7%
growth at 10 µM (UACC-257): 97.1%
growth at 10 µM (NCI/ADR-RES): 96.1%
growth at 10 µM (786-0): 79%
growth at 10 µM (CAKI-1): 83.8%
growth at 10 µM (TK-10): 68.7%
growth at 10 µM (DU-145): 96.9%
growth at 10 µM (MCF7): 86.6%
growth at 10 µM (MDA-MB-231): 93.3%
growth at 10 µM (Hs-578T): 98.8%
growth at 10 µM (T47D): 76.6%
